Experimental data from ChEMBL document CHEMBL1123716, “Synthesis and tumor uptake of 5-halo-1-(2'-fluoro-2'-deoxy-beta-D-ribofuranosyl)[2-14C]uracils” (J Med Chem, 1987).
Values joined by “and” are separate entries in the source; they are usually repeats but may differ in a detail not shown here. Equal values may be shown once.

Tests used:
Conditions in all cases: in vivo
Mus musculus [1] = assay: Tissue distribution in BDF1 female mice bearing an implanted lewis lung tumor after intravenous injection in skin at 24 h.; type: ADME, organism-based, Skin of body
How it was run: (§1)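 Female BDF₁ mice (18–20 g) carrying transplanted Lewis lung tumor received 23–193 kBq of the [2-¹⁴C]-labeled nucleoside in normal saline via tail vein. The compound was stored as a dry film and reconstituted just before use. Animals were killed at set times, and tissue ¹⁴C was measured by combustion and liquid scintillation. Values are mean ± SD % injected dose per gram of wet tissue, n = 6.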

Mus musculus [2] = assay: Tissue distribution in BDF1 female mice bearing an implanted lewis lung tumor after intravenous injection in muscle at 1 h.; type: ADME, organism-based; how it was run: as §1
Mus musculus [3] = assay: Tissue distribution in BDF1 female mice bearing an implanted lewis lung tumor after intravenous injection in liver at 8 h.; type: ADME, organism-based; how it was run: as §1
Mus musculus [4] = assay: Tissue distribution in BDF1 female mice bearing an implanted lewis lung tumor after intravenous injection in skin at 0.5 h.; type: ADME, organism-based, Skin of body; how it was run: as §1
Mus musculus [5] = assay: Tissue distribution in BDF1 female mice bearing an implanted lewis lung tumor after intravenous injection in kidney at 2 h.; type: ADME, organism-based
How it was run: (§2)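 Female BDF1 mice (18–20 g) with implanted Lewis lung tumor received the 2-14C compound by tail vein, 23–193 kBq in normal saline, reconstituted from a dry film just before use. Animals were killed at set times and tissues taken for 14C counting by combustion and liquid scintillation. Values are percent injected dose per gram wet tissue, mean ± standard deviation, six animals.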

Mus musculus [6] = assay: Tissue distribution in BDF1 female mice bearing an implanted lewis lung tumor after intravenous injection in git(Section of intestine) at 2 h.; type: ADME, organism-based; how it was run: as §2
Mus musculus [7] = assay: Tissue distribution in BDF1 female mice bearing an implanted lewis lung tumor after intravenous injection in tumor at 4 h.; type: ADME, organism-based
How it was run: (§3)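 Female BDF1 mice (18–20 g) carrying a transplanted Lewis lung tumor were given 23–193 kBq of the [2-14C]-labelled nucleoside in normal saline by tail vein. Animals were killed at set times. Tissue 14C was counted by liquid scintillation, after combustion or directly. Values are percent of injected dose per gram wet tissue, as mean ± standard deviation of six animals.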

Mus musculus [8] = assay: Tissue distribution in BDF1 female mice bearing an implanted lewis lung tumor after intravenous injection in lung at 24 h.; type: ADME, organism-based; how it was run: as §1
Mus musculus [9] = assay: Tissue distribution in BDF1 female mice bearing an implanted lewis lung tumor after intravenous injection in git(Section of intestine) at 8 h.; type: ADME, organism-based; how it was run: as §2
Mus musculus [10] = assay: Tissue distribution in BDF1 female mice bearing an implanted lewis lung tumor after intravenous injection in bone at 0.5 h.; type: ADME, organism-based; how it was run: as §2
Mus musculus [11] = assay: Tissue distribution in BDF1 female mice bearing an implanted lewis lung tumor after intravenous injection in kidney at 24 h.; type: ADME, organism-based; how it was run: as §1
Mus musculus [12] = assay: Tissue distribution in BDF1 female mice bearing an implanted lewis lung tumor after intravenous injection in heart at 4 h.; type: ADME, organism-based; how it was run: as §2
Mus musculus [13] = assay: Tissue distribution in BDF1 female mice bearing an implanted lewis lung tumor after intravenous injection in lung at 0.25 h.; type: ADME, organism-based; how it was run: as §1
Mus musculus [14] = assay: Tissue distribution in BDF1 female mice bearing an implanted lewis lung tumor after intravenous injection in bone at 8 h.; type: ADME, organism-based; how it was run: as §2
Mus musculus [15] = assay: Tissue distribution in BDF1 female mice bearing an implanted lewis lung tumor after intravenous injection in tumor at 0.5 h.; type: ADME, organism-based; how it was run: as §3
Mus musculus [16] = assay: Tissue distribution in BDF1 female mice bearing an implanted lewis lung tumor after intravenous injection in bone at 24 h.; type: ADME, organism-based; how it was run: as §2
Mus musculus [17] = assay: Tissue distribution in BDF1 female mice bearing an implanted lewis lung tumor after intravenous injection in tumor at 2 h.; type: ADME, organism-based; how it was run: as §3
Mus musculus [18] = assay: Tissue distribution in BDF1 female mice bearing an implanted lewis lung tumor after intravenous injection in heart at 24 h.; type: ADME, organism-based; how it was run: as §2
Mus musculus [19] = assay: Tissue distribution in BDF1 female mice bearing an implanted lewis lung tumor after intravenous injection in spleen at 8 h.; type: ADME, organism-based; how it was run: as §1
Mus musculus [20] = assay: Tissue distribution in BDF1 female mice bearing an implanted lewis lung tumor after intravenous injection in muscle at 0.5 h.; type: ADME, organism-based; how it was run: as §1
Mus musculus [21] = assay: Tissue distribution in BDF1 female mice bearing an implanted lewis lung tumor after intravenous injection in tumor at 24 h.; type: ADME, organism-based; how it was run: as §3
Mus musculus [22] = assay: Tissue distribution in BDF1 female mice bearing an implanted lewis lung tumor after intravenous injection in git(Section of intestine) at 24 h.; type: ADME, organism-based; how it was run: as §2
Mus musculus [23] = assay: Tissue distribution in BDF1 female mice bearing an implanted lewis lung tumor after intravenous injection in spleen at 1 h.; type: ADME, organism-based; how it was run: as §1
Mus musculus [24] = assay: Tissue distribution in BDF1 female mice bearing an implanted lewis lung tumor after intravenous injection in blood at 4 h.; type: ADME, organism-based; how it was run: as §2
Mus musculus [25] = assay: Tissue distribution in BDF1 female mice bearing an implanted lewis lung tumor after intravenous injection in stomach at 8 h.; type: ADME, organism-based; how it was run: as §3
Mus musculus [26] = assay: Tissue distribution in BDF1 female mice bearing an implanted lewis lung tumor after intravenous injection in kidney at 4 h.; type: ADME, organism-based; how it was run: as §1
Mus musculus [27] = assay: Tissue distribution in BDF1 female mice bearing an implanted lewis lung tumor after intravenous injection in git(Section of intestine) at 1 h.; type: ADME, organism-based; how it was run: as §2
Mus musculus [28] = assay: Tissue distribution in BDF1 female mice bearing an implanted lewis lung tumor after intravenous injection in blood at 8 h.; type: ADME, organism-based; how it was run: as §2
Mus musculus [29] = assay: Tissue distribution in BDF1 female mice bearing an implanted lewis lung tumor after intravenous injection in bone at 4 h.; type: ADME, organism-based; how it was run: as §2
Mus musculus [30] = assay: Tissue distribution in BDF1 female mice bearing an implanted lewis lung tumor after intravenous injection in blood at 0.25 h; type: ADME, organism-based; how it was run: as §2
Mus musculus [31] = assay: Tissue distribution in BDF1 female mice bearing an implanted lewis lung tumor after intravenous injection in skin at 1 h.; type: ADME, organism-based, Skin of body; how it was run: as §1
Mus musculus [32] = assay: Tissue distribution in BDF1 female mice bearing an implanted lewis lung tumor after intravenous injection in muscle at 4 h.; type: ADME, organism-based; how it was run: as §1
Mus musculus [33] = assay: Tissue distribution in BDF1 female mice bearing an implanted lewis lung tumor after intravenous injection in bone at 2 h.; type: ADME, organism-based; how it was run: as §2
Mus musculus [34] = assay: Tissue distribution in BDF1 female mice bearing an implanted lewis lung tumor after intravenous injection in liver at 1 h.; type: ADME, organism-based; how it was run: as §1
Mus musculus [35] = assay: Tissue distribution in BDF1 female mice bearing an implanted lewis lung tumor after intravenous injection in lung at 8 h.; type: ADME, organism-based; how it was run: as §1
Mus musculus [36] = assay: Tissue distribution in BDF1 female mice bearing an implanted lewis lung tumor after intravenous injection in heart at 0.25 h.; type: ADME, organism-based; how it was run: as §2
Mus musculus [37] = assay: Tissue distribution in BDF1 female mice bearing an implanted lewis lung tumor after intravenous injection in git(Section of intestine) at 4 h.; type: ADME, organism-based; how it was run: as §2
Mus musculus [38] = assay: Tissue distribution in BDF1 female mice bearing an implanted lewis lung tumor after intravenous injection in git(Section of intestine) at 0.25 h.; type: ADME, organism-based; how it was run: as §2
Mus musculus [39] = assay: Tissue distribution in BDF1 female mice bearing an implanted lewis lung tumor after intravenous injection in lung at 2 h.; type: ADME, organism-based; how it was run: as §1
Mus musculus [40] = assay: Tissue distribution in BDF1 female mice bearing an implanted lewis lung tumor after intravenous injection in tumor at 8 h.; type: ADME, organism-based; how it was run: as §3
Mus musculus [41] = assay: Tissue distribution in BDF1 female mice bearing an implanted lewis lung tumor after intravenous injection in spleen at 24 h.; type: ADME, organism-based; how it was run: as §1
Mus musculus [42] = assay: Tissue distribution in BDF1 female mice bearing an implanted lewis lung tumor after intravenous injection in blood at 0.5 h.; type: ADME, organism-based; how it was run: as §2
Mus musculus [43] = assay: Tissue distribution in BDF1 female mice bearing an implanted lewis lung tumor after intravenous injection in skin at 8 h.; type: ADME, organism-based, Skin of body; how it was run: as §1
Mus musculus [44] = assay: Tissue distribution in BDF1 female mice bearing an implanted lewis lung tumor after intravenous injection in kidney at 1 h.; type: ADME, organism-based; how it was run: as §2

## O=c1[nH]c(=O)n([C@H]2O[C@@H](CO)[C@H](O)[C@H]2F)cc1Cl
Mus musculus [1]
  Tissue distribution: 0.01
Mus musculus [2]
  Tissue distribution: 0.27
Mus musculus [3]
  Tissue distribution: 0.03
Mus musculus [4]
  Tissue distribution: 1.24
Mus musculus [5]
  Tissue distribution: 1.6
Mus musculus [6]
  Tissue distribution: 0.17
Mus musculus [7]
  Tissue distribution: 0.23
Mus musculus [8]
  Tissue distribution: 0.01
Mus musculus [9]
  Tissue distribution: 0.04
Mus musculus [10]
  Tissue distribution: 0.41
Mus musculus [11]
  Tissue distribution: 0.03
Mus musculus [12]
  Tissue distribution: 0.06
Mus musculus [13]
  Tissue distribution: 2.73
Mus musculus [14]
  Tissue distribution: 0.02
Mus musculus [15]
  Tissue distribution: 1.82
Mus musculus [16]
  Tissue distribution: 0.01
Mus musculus [17]
  Tissue distribution: 0.34
Mus musculus [18]
  Tissue distribution: 0.02
Mus musculus [19]
  Tissue distribution: 0.15
Mus musculus [20]
  Tissue distribution: 0.78
Mus musculus [21]
  Tissue distribution: 0.03
Mus musculus [22]
  Tissue distribution: 0.02
Mus musculus [23]
  Tissue distribution: 0.48
Mus musculus [24]
  Tissue distribution: 0.06
Mus musculus [25]
  Tissue distribution: 0.05
Mus musculus [26]
  Tissue distribution: 0.33
Mus musculus [27]
  Tissue distribution: 0.38
Mus musculus [28]
  Tissue distribution: 0.03
Mus musculus [29]
  Tissue distribution: 0.04
Mus musculus [30]
  Tissue distribution: 3.54
Mus musculus [31]
  Tissue distribution: 0.36
Mus musculus [32]
  Tissue distribution: 0.05
Mus musculus [33]
  Tissue distribution: 0.08
Mus musculus [34]
  Tissue distribution: 0.47 and 0.6
Mus musculus [35]
  Tissue distribution: 0.03
Mus musculus [36]
  Tissue distribution: 3.07
Mus musculus [37]
  Tissue distribution: 0.06
Mus musculus [38]
  Tissue distribution: 1.91
Mus musculus [39]
  Tissue distribution: 0.14
Mus musculus [40]
  Tissue distribution: 0.07
Mus musculus [41]
  Tissue distribution: 0.06
Mus musculus [42]
  Tissue distribution: 1.82
Mus musculus [43]
  Tissue distribution: 0.02
Mus musculus [44]
  Tissue distribution: 7.28

## O=c1[nH]c(=O)n([C@H]2O[C@@H](CO)[C@H](O)[C@H]2F)cc1F
Mus musculus [1]
  Tissue distribution: 0.004
Mus musculus [2]
  Tissue distribution: 0.37
Mus musculus [3]
  Tissue distribution: 0.01
Mus musculus [4]
  Tissue distribution: 1.18
Mus musculus [5]
  Tissue distribution: 0.84
Mus musculus [6]
  Tissue distribution: 0.11
Mus musculus [7]
  Tissue distribution: 0.16
Mus musculus [8]
  Tissue distribution: 0.005
Mus musculus [9]
  Tissue distribution: 0.02
Mus musculus [10]
  Tissue distribution: 0.85
Mus musculus [11]
  Tissue distribution: 0.01
Mus musculus [12]
  Tissue distribution: 0.02
Mus musculus [13]
  Tissue distribution: 3.37
Mus musculus [14]
  Tissue distribution: 0.03
Mus musculus [15]
  Tissue distribution: 3.88
Mus musculus [16]
  Tissue distribution: 0.02
Mus musculus [17]
  Tissue distribution: 0.49
Mus musculus [18]
  Tissue distribution: 0.005
Mus musculus [19]
  Tissue distribution: 0.09
Mus musculus [20]
  Tissue distribution: 1.06
Mus musculus [21]
  Tissue distribution: 0.02
Mus musculus [22]
  Tissue distribution: 0.01
Mus musculus [23]
  Tissue distribution: 1.44
Mus musculus [24]
  Tissue distribution: 0.02
Mus musculus [25]
  Tissue distribution: 0.01
Mus musculus [26]
  Tissue distribution: 0.08
Mus musculus [27]
  Tissue distribution: 0.71
Mus musculus [28]
  Tissue distribution: 0.01
Mus musculus [29]
  Tissue distribution: 0.07
Mus musculus [30]
  Tissue distribution: 3.49
Mus musculus [31]
  Tissue distribution: 0.43
Mus musculus [32]
  Tissue distribution: 0.02
Mus musculus [33]
  Tissue distribution: 0.11
Mus musculus [34]
  Tissue distribution: 0.53
Mus musculus [35]
  Tissue distribution: 0.01
Mus musculus [36]
  Tissue distribution: 3.8
Mus musculus [37]
  Tissue distribution: 0.04
Mus musculus [38]
  Tissue distribution: 3.35
Mus musculus [39]
  Tissue distribution: 0.07
Mus musculus [40]
  Tissue distribution: 0.05
Mus musculus [41]
  Tissue distribution: 0.03
Mus musculus [42]
  Tissue distribution: 1.59
Mus musculus [43]
  Tissue distribution: 0.01
Mus musculus [44]
  Tissue distribution: 8.21
